Laboratory results: ChEMBL document CHEMBL1275377, “Structure-based design, synthesis, and structure-activity relationship studies of HIV-1 protease inhibitors incorporating phenyloxazolidinones” (J Med Chem, 2010)

These compounds were tested on Human immunodeficiency virus 1 (assay: Antiviral activity against Human immunodeficiency virus 1 clade C isolated from HIV-AIDS patient).
Type: functional, organism-based
Work on `COC(=O)Nc1cccc(N2C[C@@H](C(=O)N[C@@H](Cc3ccccc3)[C@H](O)CN(CC(C)C)S(=O)(=O)c3ccc4ncsc4c3)OC2=O)c1` yielded an EC50 of 3 nM. `CC(C)CN(C[C@@H](O)[C@H](Cc1ccccc1)NC(=O)O[C@H]1CO[C@H]2OCC[C@H]21)S(=O)(=O)c1ccc(N)cc1` gave an EC50 of 0.4 nM.

These compounds were tested on Human immunodeficiency virus 1 (assay: Antiviral activity against Human immunodeficiency virus 1 clade A isolated from HIV-AIDS patient).
Type: functional, organism-based
`COC(=O)Nc1cccc(N2C[C@@H](C(=O)N[C@@H](Cc3ccccc3)[C@H](O)CN(CC(C)C)S(=O)(=O)c3ccc4ncsc4c3)OC2=O)c1` gave an EC50 of 2.4 nM. `CC(C)CN(C[C@@H](O)[C@H](Cc1ccccc1)NC(=O)O[C@H]1CO[C@H]2OCC[C@H]21)S(=O)(=O)c1ccc(N)cc1` gave an EC50 of 0.6 nM.

What follows are compounds tested on Human immunodeficiency virus 1 (assay: Antiviral activity against multidrug resistant Human immunodeficiency virus 1 harboring protease M46I, I54V, V82A and L90M mutant).
Type: functional, organism-based
In short: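 Drug susceptibility assay run by an outside contract lab. Panel: patient-derived wild-type HIV-1 clades A, B and C; MDR1 carrying protease M46I, I54V, V82A, L90M; MDR control MDRC4; and an NL4-3-derived clade B wild-type control (CNDO). The PR/RT regions of these strains were sequenced and deposited.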
For `COC(=O)Nc1cccc(N2C[C@@H](C(=O)N[C@@H](Cc3ccccc3)[C@H](O)CN(CC(C)C)S(=O)(=O)c3ccc4ncsc4c3)OC2=O)c1`, the EC50 was 10.8 nM. `CC(C)CN(C[C@@H](O)[C@H](Cc1ccccc1)NC(=O)O[C@H]1CO[C@H]2OCC[C@H]21)S(=O)(=O)c1ccc(N)cc1` was tested, and the EC50 was 0.5 nM.

The compounds below were run on Human immunodeficiency virus 1 (assay: Antiviral activity against Human immunodeficiency virus 1 clade B isolated from HIV-AIDS patient).
Type: functional, organism-based
Compound `COC(=O)Nc1cccc(N2C[C@@H](C(=O)N[C@@H](Cc3ccccc3)[C@H](O)CN(CC(C)C)S(=O)(=O)c3ccc4ncsc4c3)OC2=O)c1` has an EC50 of 1.6 nM. `CC(C)CN(C[C@@H](O)[C@H](Cc1ccccc1)NC(=O)O[C@H]1CO[C@H]2OCC[C@H]21)S(=O)(=O)c1ccc(N)cc1` gave an EC50 of 0.4 nM.

The compounds below were run on Human immunodeficiency virus 1 (assay: Antiviral activity against wild type Human immunodeficiency virus 1).
Type: functional, organism-based
`COC(=O)Nc1cccc(N2C[C@@H](C(=O)N[C@@H](Cc3ccccc3)[C@H](O)CN(CC(C)C)S(=O)(=O)c3ccc4ncsc4c3)OC2=O)c1` gave an EC50 of 1.2 nM. Compound `CC(C)CN(C[C@@H](O)[C@H](Cc1ccccc1)NC(=O)O[C@H]1CO[C@H]2OCC[C@H]21)S(=O)(=O)c1ccc(N)cc1` has an EC50 of 0.4 nM.

Each compound was assayed on Human immunodeficiency virus 1 (assay: Antiviral activity against multidrug resistant Human immunodeficiency virus 1 MDRC4).
Type: functional, organism-based
`COC(=O)Nc1cccc(N2C[C@@H](C(=O)N[C@@H](Cc3ccccc3)[C@H](O)CN(CC(C)C)S(=O)(=O)c3ccc4ncsc4c3)OC2=O)c1` was tested, and the EC50 was 13 nM.

The compounds below were run against Protease (Human immunodeficiency virus 1, UniProt Q9YQ12) (assay: Inhibition of wild type HIV1 protease by FRET).
Protease, sequence (Q9YQ12 whole entry): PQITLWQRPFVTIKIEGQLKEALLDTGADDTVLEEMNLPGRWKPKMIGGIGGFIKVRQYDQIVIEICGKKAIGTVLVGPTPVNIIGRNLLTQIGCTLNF
For `CC(C)CN(C[C@@H](O)[C@H](Cc1ccccc1)NC(=O)[C@@H]1CN(c2ccccc2)C(=O)O1)S(=O)(=O)c1ccc(CO)cc1`, the Ki was 0.252 nM. In the case of `CC(C)CN(C[C@@H](O)[C@H](Cc1ccccc1)NC(=O)[C@@H]1CN(c2ccc(F)cc2F)C(=O)O1)S(=O)(=O)c1ccc(N)cc1`, the Ki is reported as 0.385 nM. In the case of `CC(C)CN(C[C@@H](O)[C@H](Cc1ccccc1)NC(=O)[C@@H]1CN(c2ccc(F)cc2F)C(=O)O1)S(=O)(=O)c1ccc2c(c1)OCO2`, the Ki is reported as 0.347 nM. For `CC(C)CN(C[C@@H](O)[C@H](Cc1ccccc1)NC(=O)[C@@H]1CN(c2ccc(F)cc2F)C(=O)O1)S(=O)(=O)c1ccc(CO)cc1`, the Ki was 0.212 nM. Work on `CC(C)CN(C[C@@H](O)[C@H](Cc1ccccc1)NC(=O)[C@@H]1CN(c2ccc(F)cc2)C(=O)O1)S(=O)(=O)c1ccc(N)cc1` yielded a Ki of 0.448 nM. `CC(=O)c1ccc(N2C[C@@H](C(=O)N[C@@H](Cc3ccccc3)[C@H](O)CN(CC(C)C)S(=O)(=O)c3ccc(CO)cc3)OC2=O)cc1` was tested, and the Ki was 0.317 nM. Compound `CC(C)CN(C[C@@H](O)[C@H](Cc1ccccc1)NC(=O)[C@@H]1CN(c2cccc(F)c2)C(=O)O1)S(=O)(=O)c1ccc(CO)cc1` has a Ki of 0.319 nM. In the case of `CC(C)CN(C[C@@H](O)[C@H](Cc1ccccc1)NC(=O)[C@@H]1CN(c2ccc(F)c(F)c2)C(=O)O1)S(=O)(=O)c1ccc(CO)cc1`, the Ki is reported as 0.33 nM. `CC(=O)c1cccc(N2C[C@@H](C(=O)N[C@@H](Cc3ccccc3)[C@H](O)CN(CC(C)C)S(=O)(=O)c3ccc(CO)cc3)OC2=O)c1` gave a Ki of 0.236 nM. In the case of `CC(C)CN(C[C@@H](O)[C@H](Cc1ccccc1)NC(=O)[C@@H]1CN(c2ccccc2)C(=O)O1)S(=O)(=O)c1ccc(N)cc1`, the Ki is reported as 0.53 nM. Compound `CC(=O)c1cccc(N2C[C@@H](C(=O)N[C@@H](Cc3ccccc3)[C@H](O)CN(CC(C)C)S(=O)(=O)c3ccc4c(c3)OCO4)OC2=O)c1` has a Ki of 0.006 nM. In the case of `COc1ccc(S(=O)(=O)N(CC(C)C)C[C@@H](O)[C@H](Cc2ccccc2)NC(=O)[C@@H]2CN(c3ccccc3)C(=O)O2)cc1`, the Ki is reported as 0.1 nM.
